The values that follow come from ChEMBL document CHEMBL1143933, “Synthesis, dopaminergic profile, and molecular dynamics calculations of N-aralkyl substituted 2-aminoindans” (Bioorg Med Chem, 2008).

Calls of active or inactive are those of the source. No cut-off for these calls is given here.

What all share (type): functional, organism-based
Assay [1] relates to Rattus norvegicus. Kind of assay: Natriuretic effect in icv dosed Sprague-Dawley rat assessed as increase in sodium excretion after 3 hrs. An outline of the steps:
(§1)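 Adult male Sprague-Dawley rats (220–280 g) fitted with a cannula in the left lateral cerebroventricle under pentobarbital (40 mg/kg, ip), then allowed at least 3 days of recovery. Single ICV injection of 50 µg/10 µl, or vehicle NaCl 0.9%. Oral water load of 20 ml/kg, then individual metabolic cages. Urine collected at 3 and 6 h, with the bladder emptied at 6 h. Sodium measured by flame photometry. N = 6–8 per group; two-way ANOVA with Newman–Keuls.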

The test system of assay [2] is Rattus norvegicus. Briefly: Inhibition of dopamine-induced diuresis in icv dosed Sprague-Dawley rat. An outline of the steps:
(§2)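 Male Sprague-Dawley rats (220–280 g) with a left lateral ventricle cannula. ICV pretreatment of 50 µg/5 µl, or vehicle 5 µl, given 15 min before ICV dopamine (100 µg/5 µl) or saline, then oral water 20 ml/kg. Urine volume and sodium (flame photometry) measured over 3 h and 6 h collections. N = 6–8; two-way ANOVA with Newman–Keuls.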

In assay [3] the test system is Rattus norvegicus. Kind of assay: Inhibition of dopamine-induced natriuresis in icv dosed Sprague-Dawley rat. An outline of the steps:
as §2

The subject of assay [4] is Rattus norvegicus. Briefly: Induction of stereotyped behavior in Sprague-Dawley rat at 0.6 ug/ul, icv. An outline of the steps:
(§3)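 Cannula placed in the right lateral ventricle under pentobarbital (40 mg/kg, ip) at 0.40 mm bregma, 1.1 mm lateral, 2.2 mm ventral. After 3 days, compound (0.6 or 6.0 µg/5 µl, or 50 µg/5 µl) or 0.9% NaCl infused at 0.5 µl/min. Starting 5 min later, behavior observed for 45 min in Plexiglas chambers. Gnawing recorded by computer at 4.5 min intervals. Four rats per measurement; ANOVA with Duncan's test.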

Assay [5] relates to Rattus norvegicus. Kind of assay: Induction of stereotyped behavior in Sprague-Dawley rat at 6 ug/ul, icv. An outline of the steps:
as §3

The subject of assay [6] is Rattus norvegicus. Briefly: Reduction of apomorphine-induced stereotyped behavior in Sprague-Dawley rat at 0.6 ug/ul, icv. An outline of the steps: (§4)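 Rats cannulated in the right lateral ventricle. ICV infusion of 0.6 or 6.0 µg/5 µl, or 0.9% NaCl, at 0.5 µl/min. Apomorphine HCl (1 mg/kg) given 1 min before observation began. Stereotyped gnawing recorded by computer at 4.5 min intervals for 45 min. Four rats per measurement; means ± SEM; ANOVA with Duncan's multiple range test.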

Assay [7] deals with Rattus norvegicus. Kind of assay: Reduction of apomorphine-induced stereotyped behavior in Sprague-Dawley rat at 6 ug/ul, icv. An outline of the steps:
as §4

The test system of assay [8] is Rattus norvegicus. Kind of assay: Diuretic effect in icv dosed Sprague-Dawley rat assessed as increase in urine volume after 6 hrs. An outline of the steps:
as §1

Assay [9] relates to Rattus norvegicus. Kind of assay: Natriuretic effect in icv dosed Sprague-Dawley rat assessed as increase in sodium excretion after 6 hrs. An outline of the steps:
as §1

For assay [10], the system named is Rattus norvegicus. Kind of assay: Induction of stereotyped behavior in icv dosed Sprague-Dawley rat. An outline of the steps: as §3

In the case of `CC(Cc1ccc(O)c(O)c1)NC1Cc2ccc(O)c(O)c2C1` (configuration not stated), the result in the assay on Rattus norvegicus [1], with Rattus norvegicus [4], in the assay on Rattus norvegicus [5], in the assay on Rattus norvegicus [8] and in the assay with Rattus norvegicus [9] was inactive. Moreover, the outcome in the assay on Rattus norvegicus [2], with Rattus norvegicus [3], in the assay on Rattus norvegicus [6] and with Rattus norvegicus [7] was Active.

Consider `CCC(C)NC1Cc2ccc(O)c(O)c2C1` (configuration not stated), for which the result in the assay with Rattus norvegicus [10], in the assay on Rattus norvegicus [8] and in the assay with Rattus norvegicus [9] was Active.
